Experiment [1] relates to HL-60. In words: Inhibition of okadaic acid-induced TNFalpha production in human HL60 cells at 30 uM after 16 hrs by ELISA relative to control. It is filed as functional. Particulars: HL-60, 16 h, values are per cent of control. In a few lines: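 HL-60 cells in RPMI 1640 with 10% fetal bovine serum, 2 mM L-glutamine and penicillin/streptomycin, 37 °C, 5% CO2. Exponential cells (5×10^5 cells/mL) given 50 nM okadaic acid plus compound (30 µM) for 16 h. Cell number and morphology checked microscopically. Supernatant TNF-α measured by human TNF-α ELISA, expressed as % of okadaic acid-only treatment (100%). At least three experiments, triplicate means.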

Experiment [2] relates to HL-60. In words: Enhancement of 12-O-tetradecanoylphorbol-13-acetate-induced TNFalpha production in human HL60 cell at 30 uM after 16 hrs by ELISA relative to control. The format is functional. In a few lines: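 HL-60 cells in RPMI 1640 with 10% fetal bovine serum, 2 mM L-glutamine and penicillin/streptomycin, 37 °C, 5% CO2. Exponential cells (5×10^5 cells/mL) co-treated with 10 nM TPA plus compound (30 µM) for 16 h. Cell number and morphology checked microscopically. Supernatant TNF-α measured by human TNF-α ELISA, expressed as % of TPA-only treatment (100%). At least three experiments, triplicate means.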
On the technique in general: An ELISA detects its analyte on a solid surface through an enzyme-linked reagent.

The test system of experiment [3] is HT-29. In words: Cytotoxicity against human HT-29 cells by MTT assay. The format is functional, cell-based. For orientation: Tetrazolium dyes change colour on reduction, which living cells bring about.
Experiment [4] relates to HUVEC. In words: Cytotoxicity against HUVEC by MTT assay. It is filed as cell-based. Particulars: Homo sapiens.
The subject of experiment [5] is HL-60. Briefly: Cytotoxicity against human HL60 cells by MTT assay. It is filed as functional, cell-based.
The subject of experiment [6] is DLD-1. In words: Cytotoxicity against human DLD1 cells by MTT assay. It is filed as functional, cell-based.
Experiment [7] has as its system ST486. Briefly: Cytotoxicity against human ST486 cells by MTT assay. It is filed as functional, cell-based.

We go through 23 compounds from ChEMBL document CHEMBL1153763, “Discovering a new analogue of thalidomide which may be used as a potent modulator of TNF-alpha production” (Eur J Med Chem, 2009).

On to `CN(C)CCN1C(=O)CCC(N2C(=O)c3ccccc3C2=O)C1=O` (stereo unspecified), for which the response, % of control at 30 µM in experiment [1] came out at 93%. Besides, in experiment [2], the Activity was determined as 125%. For the same compound, the IC50 in experiment [3], in experiment [4], in experiment [5], in experiment [6] and in experiment [7] was above 50 µM in each case.
For `CN(C)CCN1C(=O)CCC(n2c(=O)c3cc4c(=O)n(C5CCC(=O)N(CCN(C)C)C5=O)c(=O)c4cc3c2=O)C1=O` (stereo unspecified), in experiment [1], the response, % of control at 30 µM was 77%. For the same compound, in experiment [2], the Activity worked out at 138%. The IC50 in experiment [3], in experiment [4], in experiment [5], in experiment [6] and in experiment [7] was above 50 µM each time.
`CN(CCN1C(=O)CCC(N2C(=O)c3ccccc3C2=O)C1=O)CCN1C(=O)CCC(N2C(=O)c3ccccc3C2=O)C1=O` (stereo unspecified): the response, % of control at 30 µM in experiment [1] was determined as 99%. Also, the Activity in experiment [2] was determined as 159%. The IC50 in experiment [3], in experiment [4], in experiment [5], in experiment [6] and in experiment [7] was above 50 µM each time.
For the compound `O=C1CCC(N2C(=O)c3cccc4cc([N+](=O)[O-])cc(c34)C2=O)C(=O)N1` (stereo unspecified), the response, % of control at 30 µM in experiment [1] was found to be 47%. Also, the Activity in experiment [2] was 248%. The IC50 in experiment [3], in experiment [4], in experiment [5], in experiment [6] and in experiment [7] was above 50 µM throughout.
Turning to `CN(C)CCN1C(=O)CCC(N2C(=O)c3cccc4cccc(c34)C2=O)C1=O` (stereo unspecified), the response, % of control at 30 µM in experiment [1] came to 91%. In experiment [2], the Activity was 107%. Besides, the IC50 in experiment [3], in experiment [4], in experiment [5], in experiment [6] and in experiment [7] was above 50 µM in each case.
As for `CN(C)CCN1C(=O)CCC(N2C(=O)c3cccc4cc([N+](=O)[O-])cc(c34)C2=O)C1=O` (stereo unspecified), the response, % of control at 30 µM in experiment [1] came to 48%. In addition, the Activity in experiment [2] was found to be 124%. Moreover, the 50% inhibitory concentration (IC50) in experiment [3], in experiment [4], in experiment [5], in experiment [6] and in experiment [7] was above 50 µM each time.
In experiment [1], `Nc1cc2c3c(cccc3c1)C(=O)N(C1CCC(=O)NC1=O)C2=O` (stereo unspecified) registered a response, % of control at 30 µM of 46%. Moreover, the Activity in experiment [2] is 138%. Moreover, the IC50 in experiment [3], in experiment [4], in experiment [5], in experiment [6] and in experiment [7] was above 50 µM each time.
On to `NC(=O)CCC(C(=O)O)N1C(=O)c2cc3ccccc3cc2C1=O` (stereo unspecified), for which the response, % of control at 30 µM in experiment [1] is 60%. Moreover, the Activity in experiment [2] is 258%. The IC50 in experiment [3], in experiment [4], in experiment [5], in experiment [6] and in experiment [7] was above 50 µM in each case.
Compound `NC(=O)CCC(C(=O)O)N1C(=O)c2ccc3ccccc3c2C1=O` (stereo unspecified) displayed a response, % of control at 30 µM in experiment [1] of 111%. For the same compound, in experiment [2], the Activity came out at 146%. The IC50 in experiment [3], in experiment [4], in experiment [5], in experiment [6] and in experiment [7] was above 50 µM throughout.
`CN(C)CCN1C(=O)CCC(N2C(=O)c3cccc4cc(N)cc(c34)C2=O)C1=O` (stereo unspecified) showed a response, % of control at 30 µM in experiment [1] of 47%. The Activity in experiment [2] was 132%. The IC50 in experiment [3], in experiment [4], in experiment [5], in experiment [6] and in experiment [7] was above 50 µM throughout.
In experiment [1], `CN(C)CCN1C(=O)CCC(N2C(=O)c3cc4ccccc4cc3C2=O)C1=O` (stereo unspecified) showed a response, % of control at 30 µM of 50%. Also, in experiment [2], the Activity was 149%. In addition, the IC50 in experiment [3], in experiment [4], in experiment [5], in experiment [6] and in experiment [7] was above 50 µM throughout.
As for `CN(C)CCN1C(=O)CCC(N2C(=O)c3ccc4ccccc4c3C2=O)C1=O` (stereo unspecified), the response, % of control at 30 µM in experiment [1] worked out at 59%. Besides, the Activity in experiment [2] turned out to be 105%. In addition, the IC50 in experiment [3], in experiment [4], in experiment [5], in experiment [6] and in experiment [7] was above 50 µM throughout.
Compound `O=C1CCC(N2C(=O)c3cc4ccccc4cc3C2=O)C(=O)N1` (stereo unspecified) came in with a response, % of control at 30 µM in experiment [1] of 138%. Further, in experiment [2], the Activity was determined as 166%. Moreover, the IC50 in experiment [3], in experiment [4], in experiment [5], in experiment [6] and in experiment [7] was above 50 µM in each case.
The compound `O=C1CCC(N2C(=O)c3ccc4ccccc4c3C2=O)C(=O)N1` (stereo unspecified) registered a response, % of control at 30 µM in experiment [1] of 78%. Also, the Activity in experiment [2] is 161%. The IC50 in experiment [3], in experiment [4], in experiment [5], in experiment [6] and in experiment [7] was above 50 µM throughout.
Consider `O=C1CCC(N2C(=O)C(c3ccccc3)=C(c3ccccc3)C2=O)C(=O)N1` (stereo unspecified), for which, in experiment [1], the response, % of control at 30 µM turned out to be 47%. Also, the Activity in experiment [2] turned out to be 147%. In addition, the IC50 in experiment [3], in experiment [4], in experiment [5], in experiment [6] and in experiment [7] was above 50 µM each time.
Take `NC(=O)CCC(C(=O)O)N1C(=O)C(c2ccccc2)=C(c2ccccc2)C1=O` (stereo unspecified): the response, % of control at 30 µM in experiment [1] turned out to be 66%. The Activity in experiment [2] turned out to be 146%. The IC50 in experiment [3], in experiment [4], in experiment [5], in experiment [6] and in experiment [7] was above 50 µM throughout.
For `O=C1CCC(n2c(=O)c3cc4c(=O)n(C5CCC(=O)NC5=O)c(=O)c4cc3c2=O)C(=O)N1` (stereo unspecified), the response, % of control at 30 µM in experiment [1] came out at 34%. In experiment [2], the Activity came out at 294%. The IC50 in experiment [3], in experiment [4], in experiment [5], in experiment [6] and in experiment [7] was above 50 µM each time.
The compound `CN(C)CCN1C(=O)CCC(N2C(=O)C(c3ccccc3)=C(c3ccccc3)C2=O)C1=O` (stereo unspecified) came in with a response, % of control at 30 µM in experiment [1] of 6%. Moreover, the Activity in experiment [2] came out at 672%. For the same compound, the IC50 in experiment [3], in experiment [4], in experiment [5], in experiment [6] and in experiment [7] was above 50 µM each time.
`NC(=O)CCC(C(=O)O)N1C(=O)c2cccc3cccc(c23)C1=O` (stereo unspecified) had a response, % of control at 30 µM in experiment [1] of 55%. The Activity in experiment [2] was 116%. In addition, the IC50 in experiment [3], in experiment [4], in experiment [5], in experiment [6] and in experiment [7] was above 50 µM throughout.
For the compound `NC(=O)CCC(C(=O)O)N1C(=O)c2cccc3cc([N+](=O)[O-])cc(c23)C1=O` (stereo unspecified), the response, % of control at 30 µM in experiment [1] is 51%. Also, the Activity in experiment [2] worked out at 86%. The IC50 in experiment [3], in experiment [4], in experiment [5], in experiment [6] and in experiment [7] was above 50 µM each time.
The compound `NC(=O)CCC(C(=O)O)N1C(=O)c2cccc3cc(N)cc(c23)C1=O` (stereo unspecified) yielded a response, % of control at 30 µM in experiment [1] of 49%. The Activity in experiment [2] turned out to be 140%. Besides, the IC50 in experiment [3], in experiment [4], in experiment [5], in experiment [6] and in experiment [7] was above 50 µM each time.
As to `O=C1CCC(N2C(=O)c3cccc4cccc(c34)C2=O)C(=O)N1` (stereo unspecified), the response, % of control at 30 µM in experiment [1] stood at 49%. In experiment [2], the Activity turned out to be 158%. The IC50 in experiment [3], in experiment [4], in experiment [5], in experiment [6] and in experiment [7] was above 50 µM each time.
As for `O=C1CCC(N2C(=O)c3ccccc3C2=O)C(=O)N1` (stereo unspecified) [THALIDOMIDE], the response, % of control at 30 µM in experiment [1] is 53%. Moreover, the Activity in experiment [2] amounted to 164%. The half-maximal inhibitory concentration (IC50) in experiment [3], in experiment [4], in experiment [5], in experiment [6] and in experiment [7] was above 50 µM each time.

As a reminder, the IC50 is the concentration needed to halve the response being measured.
